In ChEMBL document CHEMBL2380309, “Design, synthesis, and biological evaluation of new 2'-deoxy-2'-fluoro-4'-triazole cytidine nucleosides as potent antiviral agents” (Eur J Med Chem, 2013):

Legend:
[1] = Cytotoxicity against human MT2 cells by MTT assay; assay type: cell-based
[2] = Selectivity index, ratio of CC50 for human MT2 cells to EC50 for HIV1; assay type: toxicity, cell-based; settings: read-out: Ratio CC50/EC50
[3] = system: Human immunodeficiency virus 1; assay: Antiviral activity against HIV1 expressing VSV glycoprotein plasmid infected in human 293T cells treated 15 mins before viral infection measured after 48 hrs by luciferase reporter gene assay; assay type: functional, organism-based; settings: Human immunodeficiency virus 1, HEK-293T
Outline: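 293T cells plated 6×10⁴/well one hour before infection. Compound preincubated 15 min, then VSVG-pseudotyped env-deficient HIV-1 (pNL4-3.luc.R-E-, from Ca₃(PO₄)₂ co-transfection of 293T) added. Solvent-only control. After 48 h, cells lysed and luciferase activity read by luminometer. EC50 is the mean of at least two independent determinations.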

Hepatitis B virus [4] = assay: Antiviral activity against HBV infected in human HepG2.2.15 assessed as reduction of viral s-antigen production […] by ELISA; assay type: functional, organism-based; settings: HepG2 2.2.15
[5] = Cytotoxicity against human HepG2.2.15 cells after 3 days by MTT assay; assay type: cell-based, HepG2 2.2.15
Outline: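 HepG2.2.15 cells, kept in RPMI 1640 with 10% FBS and G418 at 37°C under 5% CO2, were seeded at 1×10⁵ cells/well and cultured 24 h. They were then exposed to four compound concentrations (5 wells each) for 3 days, with drug-free cells as control. MTT (5 mg/mL) was added for 4 h at 37°C, formazan dissolved in DMSO, and A490 read. Survival was expressed as % of control, and CC50 was taken by Reed-Muench from at least two independent determinations.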

Hepatitis B virus [6] = assay: Antiviral activity against HBV infected in human HepG2.2.15 assessed as reduction of viral e-antigen production […] by ELISA; assay type: functional, organism-based; settings: HepG2 2.2.15
[7] = Selectivity index, ratio of CC50 for human HepG2.2.15 cells to EC50 for HBV infected in human HepG2.2.15 assessed as reduction of viral e-antigen production
[8] = Selectivity index, ratio of CC50 for human HepG2.2.15 cells to EC50 for HBV infected in human HepG2.2.15 assessed as reduction of viral s-antigen production

SMILES	CC50 [1] [nM]	selectivity ratio [2]	EC50 [3] [nM]	EC50 (Hepatitis B virus [4]) [nM]	CC50 at 72 h [5] [nM]	EC50 (Hepatitis B virus [6]) [nM]	Ratio CC50/EC50 [7]	Ratio CC50/EC50 [8]
CC(C)(C)c1cn([C@]2(CO)O[C@@H](n3ccc(N)nc3=O)[C@@H](F)[C@@H]2O)nn1	≥ 25000	> 278	80					
CCCCc1cn([C@]2(CO)O[C@@H](n3ccc(N)nc3=O)[C@@H](F)[C@@H]2O)nn1	≥ 25000		300					
Nc1ccn([C@@H]2O[C@@](CO)(n3cc(CC4CCCCC4)nn3)[C@@H](O)[C@@H]2F)c(=O)n1	≥ 25000		4800					
Nc1ccn([C@@H]2O[C@@](CO)(n3cc(C4(O)CCCC4)nn3)[C@@H](O)[C@@H]2F)c(=O)n1	≥ 25000		1300					
Nc1ccn([C@@H]2O[C@@](CO)(n3cc(C4CC4)nn3)[C@@H](O)[C@@H]2F)c(=O)n1	≥ 25000		600	120	834000	1000		
Nc1ccn([C@@H]2O[C@@](CO)(n3ccnn3)[C@@H](O)[C@@H]2F)c(=O)n1	≥ 25000	> 278	90					
Nc1ccn([C@@H]2O[C@@](CO)(n3cc(-c4ccccc4)nn3)[C@@H](O)[C@@H]2F)c(=O)n1	≥ 25000	> 278	83	100	566000	250	2264	
Cc1ccc(-c2cn([C@]3(CO)O[C@@H](n4ccc(N)nc4=O)[C@@H](F)[C@@H]3O)nn2)cc1	≥ 25000		3700	10	498000	> 1000		49800
CCc1ccc(-c2cn([C@]3(CO)O[C@@H](n4ccc(N)nc4=O)[C@@H](F)[C@@H]3O)nn2)cc1	≥ 25000		600					
[N-]=[N+]=N[C@]1(CO)O[C@@H](n2ccc(N)nc2=O)[C@@H](F)[C@@H]1O [RO-0622]	> 10000		0.3					
Cc1cn([C@H]2C[C@H](N=[N+]=[N-])[C@@H](CO)O2)c(=O)[nH]c1=O [ZIDOVUDINE]	≥ 25000		84					
